Reference: ChEMBL document CHEMBL4308845, “Allosteric Activation of Striatal-Enriched Protein Tyrosine Phosphatase (STEP, PTPN5) by a Fragment-like Molecule” (J Med Chem, 2019)
Activity calls are given as the source filed them. No cut-off for these calls is given here.

How the values were obtained:
[1] = target: T1, Tyrosine-protein phosphatase non-receptor type 5 (Homo sapiens) (UniProt P54829); test: Binding affinity to human 15N-labeled STEP PTP domain (281 to 563 residues) expressed in Escherichia coli OD2 assessed as induction of chemical perturbation at 500 uM by 1H,15N TROSY NMR spectral analysis
T1 sequence (whole entry): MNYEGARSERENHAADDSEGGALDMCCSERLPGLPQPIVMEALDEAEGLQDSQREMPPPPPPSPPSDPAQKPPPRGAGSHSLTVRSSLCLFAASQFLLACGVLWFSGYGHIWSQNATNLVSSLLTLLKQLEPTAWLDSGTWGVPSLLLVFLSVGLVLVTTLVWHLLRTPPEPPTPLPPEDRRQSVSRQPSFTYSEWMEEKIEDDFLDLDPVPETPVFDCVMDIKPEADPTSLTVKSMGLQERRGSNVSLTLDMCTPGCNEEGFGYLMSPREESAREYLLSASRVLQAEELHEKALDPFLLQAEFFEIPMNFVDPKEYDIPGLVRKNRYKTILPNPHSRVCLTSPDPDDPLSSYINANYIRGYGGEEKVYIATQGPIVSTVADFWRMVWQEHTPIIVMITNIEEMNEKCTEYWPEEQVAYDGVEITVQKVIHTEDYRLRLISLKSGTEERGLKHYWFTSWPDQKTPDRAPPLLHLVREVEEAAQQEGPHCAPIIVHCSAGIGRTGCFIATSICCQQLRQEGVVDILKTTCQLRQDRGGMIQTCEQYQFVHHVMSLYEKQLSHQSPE
Procedure, shortened: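 40 μM 15N-labelled STEP PTP domain in 20 mM Tris-d11, 100 mM NaCl, 1 mM TCEP, pH 7.4, 8% D2O, 1% DMSO-d6, 298 K. TROSY spectra used 192 transients and 64 indirect points. Binders were called by manual comparison with the protein-only reference spectrum.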

[2] = target: T2, Tyrosine-protein phosphatase non-receptor type 5 (Homo sapiens, UniProt P54829); test: Binding affinity to human STEP PTP domain (281 to 563 residues) expressed in Escherichia coli BL21(DE3) by ITC
T2 sequence (P54829 whole entry): T1 sequence (whole entry)
Procedure, shortened: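 Desalted STEP PTP domain in 10 mM HEPES, 200 mM NaCl, 0.5 mM TCEP, pH 7.5. 200 μM protein titrated with 18 × 2 μL injections of 2 mM ligand at 25 °C. Single-site model fit gave ΔH, n, ΔS and Ka; mean ± SD of three independent titrations.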

[3] = target: T3, Tyrosine-protein phosphatase non-receptor type 1 (Homo sapiens) (UniProt P18031); test: Binding affinity to human PTP1B by 1H,15N TROSY NMR spectral analysis
T3 sequence (whole entry): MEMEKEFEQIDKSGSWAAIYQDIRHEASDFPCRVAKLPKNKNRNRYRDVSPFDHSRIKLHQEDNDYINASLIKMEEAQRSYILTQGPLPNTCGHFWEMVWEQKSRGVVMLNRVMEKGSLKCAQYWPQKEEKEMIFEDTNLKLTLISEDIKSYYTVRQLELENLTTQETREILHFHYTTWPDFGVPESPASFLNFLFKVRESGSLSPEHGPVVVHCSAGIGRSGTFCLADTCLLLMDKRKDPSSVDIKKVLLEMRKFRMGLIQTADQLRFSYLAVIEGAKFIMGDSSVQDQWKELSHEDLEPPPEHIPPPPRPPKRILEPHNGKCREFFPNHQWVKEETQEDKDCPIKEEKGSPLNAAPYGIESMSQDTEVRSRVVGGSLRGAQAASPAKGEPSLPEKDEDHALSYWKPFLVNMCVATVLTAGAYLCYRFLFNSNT

[4] = species on record: Homo sapiens; test: Activation of human STEP46 (197 to 565 residues) expressed in Escherichia coli BL21(DE3) using biotin-pFyn peptide substrate after 60 mins by AlphaLISA assay
Procedure, shortened: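 STEP46 (50 nM final) with biotinylated pFyn peptide (20 nM final) and compound in 1% DMSO, 60 min at room temperature in the dark. Detection by anti non-phospho Src/Tyr416 antibody in stop buffer containing 10 μM orthovanadate, plus protein A acceptor and streptavidin donor beads, 15 min each. % CTL computed against enzyme (100%) and no-enzyme (0%) controls.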

[5] = species on record: Homo sapiens; test: Activation of human STEP46 (197 to 565 residues) expressed in Escherichia coli BL21(DE3) using pFyn peptide substrate after 60 mins by RapidFire MS/MS assay relative to control
Procedure, shortened: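 Unlabeled Fyn peptide with STEP46 (50 nM final) and compound (500 μM final) in 50 mM HEPES, 0.02% Brij35, 1 mM DTT; 1 h at room temperature. Stopped with sodium orthovanadate (12 μM final), internal standard peptide added, dephosphorylation quantified by RapidFire MS/MS using MRM in positive mode.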

[6] = target: T1, Tyrosine-protein phosphatase non-receptor type 5 (Homo sapiens); test: Activation of human STEP PTP domain (281 to 563 residues) expressed in Escherichia coli BL21(DE3) at 500 uM using biotin-pFyn peptide substrate after 60 mins by AlphaLISA assay relative to control
Procedure, shortened: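 AlphaLISA on the human STEP PTP domain (E. coli BL21(DE3)), 20 nM enzyme with 3 nM biotin-pFyn peptide, otherwise as for STEP46: 60 min at room temperature, anti non-phospho Src/Tyr416 antibody with orthovanadate stop, donor and acceptor beads, % of enzyme and no-enzyme controls.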

[7] = species on record: Homo sapiens; test: Activation of human STEP46 (197 to 565 residues) expressed in Escherichia coli BL21(DE3) at 300 uM preincubated for 10 mins followed by DiFMUP substrate addition and measured at 1 min time interval for 30 mins by fluorescence assay relative to control
Procedure, shortened: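 STEP46 preincubated 10 min at room temperature with compound; reaction started with DiFMUP. Final: 100 nM STEP46, 1 μM DiFMUP, 50 mM HEPES, 0.02% Brij 35, 1 mM DTT, 5% DMSO. Fluorescence (ex 340/em 460 nm) every 1 min for 30 min at 37 °C; no-enzyme background subtracted. Linear slope expressed relative to enzyme without compound (100%).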

[8] = species on record: Homo sapiens; test: Binding affinity to human STEP46 (197 to 565 residues) expressed in Escherichia coli BL21(DE3) assessed as increase in melting temperature at 500 uM by SYPRO Orange dye based DSF
Procedure, shortened: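 STEP46 at 5 μM with 25× SYPRO Orange and 500 μM ligand (1% DMSO) in 20 mM HEPES pH 7.5, 50 mM NaCl, 1 mM TCEP, in duplicate. Heated 25 to 95 °C at 1 °C/min with reads every 0.5 °C. Tm taken from the minimum of the first-derivative curve; ΔTm relative to DMSO.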

Activity [1]: Active | Kd [2]: 800 µM | Activity [3]: inactive | Activity [4]: Dose-dependent effect | Activity [5]: 28% | Activity [6]: 61% | Activity [7]: 27% | ΔTm [8]: 1.4 °C
Compound: N=C(N)Nc1cc(C2CCNCC2)cc(C(F)(F)F)c1
